Experimental findings from ChEMBL document CHEMBL1142516, “Design, synthesis, and structure-affinity relationships of novel series of sialosides as CD22-specific inhibitors” (J Med Chem, 2008) are described below.

The term pIC50 denotes the negative decadic logarithm of the IC50, by convention in mol/L. Higher therefore signals a low IC50.

pIC50: −log10 of the molar value.

In one experiment the target is T1, B-cell receptor CD22 (Homo sapiens, UniProt P20273).
T1 sequence (P20273 whole entry): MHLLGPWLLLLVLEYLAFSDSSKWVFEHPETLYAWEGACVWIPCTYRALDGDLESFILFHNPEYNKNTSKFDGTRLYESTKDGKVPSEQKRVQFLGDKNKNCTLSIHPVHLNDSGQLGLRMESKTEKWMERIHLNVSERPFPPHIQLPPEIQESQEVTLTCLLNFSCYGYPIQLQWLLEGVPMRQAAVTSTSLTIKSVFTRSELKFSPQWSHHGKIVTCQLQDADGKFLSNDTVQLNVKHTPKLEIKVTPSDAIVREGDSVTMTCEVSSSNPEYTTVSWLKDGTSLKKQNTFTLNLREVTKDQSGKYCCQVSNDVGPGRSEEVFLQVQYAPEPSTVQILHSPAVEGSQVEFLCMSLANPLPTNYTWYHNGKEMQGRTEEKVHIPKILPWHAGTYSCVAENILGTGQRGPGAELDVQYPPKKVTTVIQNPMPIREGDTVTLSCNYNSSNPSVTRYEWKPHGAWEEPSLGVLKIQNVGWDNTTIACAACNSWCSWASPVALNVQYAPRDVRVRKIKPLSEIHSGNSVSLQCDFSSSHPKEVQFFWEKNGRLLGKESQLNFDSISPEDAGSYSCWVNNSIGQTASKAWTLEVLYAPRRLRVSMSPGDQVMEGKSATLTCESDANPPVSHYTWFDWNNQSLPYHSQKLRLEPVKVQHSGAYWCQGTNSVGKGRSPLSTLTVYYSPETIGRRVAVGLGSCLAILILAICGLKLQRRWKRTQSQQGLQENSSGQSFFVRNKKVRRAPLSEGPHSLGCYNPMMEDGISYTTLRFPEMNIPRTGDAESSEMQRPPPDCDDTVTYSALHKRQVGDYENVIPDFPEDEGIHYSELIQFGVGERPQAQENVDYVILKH
Put plainly: Binding affinity to biotinylated human CD22-human IgG1 chimeric protein expressed in mouse J558LST6 cells by flow cytometry. Type of experiment: cell-based. In short, it runs like this: (§1)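 IC50 from inhibition of CD22-Fc binding to alpha2,6-sialic acid on ST6GalI-transfected J558L mouse myeloma cells (J558LST6), incubated with CD22-Fc plus varied sialoside concentrations. Detection with Alexa Fluor 647-streptavidin, 30 min on ice, then flow cytometry. % binding = (A−B)/(C−B)×100 using MFI: A, sialoside sample; B, parent J558L; C, untreated J558LST6. IC50 taken as 50% binding inhibition; means of ≥3 independent determinations.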
For orientation: A flow cytometer gives signals particle by particle.

Experiment [1] can be described thus: Binding affinity to biotinylated mouse CD22-human IgG1 chimeric protein expressed in mouse J558LST6 cells by flow cytometry. The class given is cell-based. In short, it runs like this: as §1

Regarding `COc1ccc(O[C@@H]2O[C@H](CO[C@]3(C(=O)O)C[C@H](O)[C@@H](NC(=O)CO)[C@H]([C@H](O)[C@H](O)CNC(=O)c4cc(Cl)ccc4O)O3)[C@H](O)[C@H](O)[C@H]2O)cc1`, the results for the pIC50 (on B-cell receptor CD22; in experiment [1]) were 3.94 and 3.79, respectively.
Regarding `C[Si](C)(C)CCO[C@@H]1O[C@H](CO[C@]2(C(=O)O)C[C@H](O)[C@@H](NC(=O)CO)[C@H]([C@H](O)[C@H](O)CO)O2)[C@H](O)[C@H](O)[C@H]1O`, the pIC50 on B-cell receptor CD22 is 3.26; in experiment [1], 3.08.
The corresponding values for `COc1ccc(O[C@@H]2O[C@H](CO[C@]3(C(=O)O)C[C@H](O)[C@@H](NC(=O)CO)[C@H]([C@H](O)[C@H](O)CNC(=O)c4ccccc4)O3)[C@H](O)[C@H](O)[C@H]2O)cc1` are 3.90 and 3.94.
The like results for `COc1ccc(O[C@@H]2O[C@H](CO[C@]3(C(=O)O)C[C@H](O)[C@@H](NC(=O)CO)[C@H]([C@H](O)[C@H](O)CO)O3)[C@H](O)[C@H](O)[C@H]2O)cc1` were, in that order, 3.83 and 3.30.
With `COc1ccc(O[C@@H]2O[C@H](CO[C@]3(C(=O)O)C[C@H](O)[C@@H](NC(=O)CO)[C@H]([C@H](O)[C@H](O)CNC(=O)c4cccnc4)O3)[C@H](O)[C@H](O)[C@H]2O)cc1`, the pIC50 on B-cell receptor CD22 is 3.88; in experiment [1], 4.49.
The corresponding values for `COc1ccc(O[C@@H]2O[C@H](CO[C@]3(C(=O)O)C[C@H](O)[C@@H](NC(=O)CO)[C@H]([C@H](O)[C@H](O)CNC(=O)c4ccccc4O)O3)[C@H](O)[C@H](O)[C@H]2O)cc1` are 3.72 and 3.86.
The like results for `COc1ccc(O[C@@H]2O[C@H](CO[C@]3(C(=O)O)C[C@H](O)[C@@H](NC(=O)CO)[C@H]([C@H](O)[C@H](O)CN)O3)[C@H](O)[C@H](O)[C@H]2O)cc1` were, in that order, 4.07 and 4.03.
